Results on four compounds are retold here after ChEMBL document CHEMBL4400511, “Benzothiopyranoindole- and pyridothiopyranoindole-based antiproliferative agents targeting topoisomerases” (2019).

The source made the active and inactive calls. The rule behind the calls is not given here.

The target in assay [1] is T1, DNA topoisomerase 1 (Homo sapiens) (UniProt P11387).
T1 sequence (whole entry): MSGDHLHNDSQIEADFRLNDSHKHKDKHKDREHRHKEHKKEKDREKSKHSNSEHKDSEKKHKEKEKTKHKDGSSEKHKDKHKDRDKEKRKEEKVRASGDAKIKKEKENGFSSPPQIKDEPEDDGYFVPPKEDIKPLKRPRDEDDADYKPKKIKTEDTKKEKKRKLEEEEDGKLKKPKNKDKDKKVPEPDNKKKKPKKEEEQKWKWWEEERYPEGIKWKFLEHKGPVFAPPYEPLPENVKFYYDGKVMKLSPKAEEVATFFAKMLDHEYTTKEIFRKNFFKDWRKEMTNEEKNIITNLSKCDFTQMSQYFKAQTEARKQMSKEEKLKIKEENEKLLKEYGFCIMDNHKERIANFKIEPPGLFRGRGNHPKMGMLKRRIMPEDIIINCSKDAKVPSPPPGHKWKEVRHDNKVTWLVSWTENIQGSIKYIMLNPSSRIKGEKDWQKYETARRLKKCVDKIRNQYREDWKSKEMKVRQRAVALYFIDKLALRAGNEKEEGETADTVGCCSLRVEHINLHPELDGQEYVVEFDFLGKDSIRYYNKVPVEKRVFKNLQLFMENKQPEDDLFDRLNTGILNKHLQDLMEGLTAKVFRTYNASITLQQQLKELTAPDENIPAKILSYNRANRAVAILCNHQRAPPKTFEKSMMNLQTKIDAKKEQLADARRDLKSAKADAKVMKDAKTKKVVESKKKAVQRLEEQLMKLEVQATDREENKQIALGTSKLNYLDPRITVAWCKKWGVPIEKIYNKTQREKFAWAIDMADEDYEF
Briefly: Poison activity at recombinant human topoisomerase-1 assessed as stabilization of covalent topo-1-DNA cleavage complex by measuring nicked DNA formation using supercoiled pBR322 DNA as substrate after 60 mins by agarose gel electrophoresis method. In a few lines: (§1)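 Cleavable-complex assay: supercoiled pBR322 DNA was incubated with Topo I, with or without compound at a series of µM concentrations. Nicked DNA formation marks covalent complex stabilisation. Reference is 0.5 µM camptothecin.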

The test system of assay [2] is Salmon testes DNA. Description: Binding affinity to salmon DNA at compound to DNA ratio of 0.02 to 0.04 by linear flow dichroism analysis. It is filed as nucleic-acid assay. To be noted: Salmonidae.
Assay [3] deals with DNA topoisomerase 2-alpha (Homo sapiens) (UniProt P11388). Description: Inhibition of recombinant human topoisomerase 2alpha assessed as decrease in relaxation of supercoiled pBR322 DNA after 60 mins by ethidium bromide staining based agarose gel electrophoresis method. In short, it runs like this: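 Topo II was incubated with supercoiled pBR322 DNA, with or without compound at a series of µM concentrations. Read-out is topoisomer formation from supercoiled DNA on a gel. Reference is 10 µM m-AMSA.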

Assay [4] concerns HeLa. Briefly: Growth inhibition in human HeLa cells after 72 hrs by trypan blue dye-based assay. It is filed as functional. In a few lines:
(§2)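 Three human tumour lines were used: HeLa (cervix adenocarcinoma), A-431 (epidermoid/squamous carcinoma) and MSTO-211H (biphasic mesothelioma). GI50 is the µM concentration giving 50% cell death relative to the untreated control culture. Ellipticine was run as reference.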

The target in assay [5] is DNA topoisomerase 2-alpha (Homo sapiens) (UniProt P11388). Description: Poison activity at recombinant human topoisomerase-2 assessed as stabilization of covalent topo-2-DNA cleavage complex by measuring linear DNA formation up to 50 uM using supercoiled pBR322 DNA as substrate after 60 mins by agarose gel electrophoresis method. In short, it runs like this: (§3)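 Cleavable-complex assay: supercoiled pBR322 DNA was incubated with Topo II, with or without compound at a series of µM concentrations. Enzyme-mediated linear DNA marks cleavage-complex stabilisation. Reference poison is 10 µM m-AMSA.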

In assay [6] the target is T1, DNA topoisomerase 1 (Homo sapiens). Description: Inhibition of recombinant human topoisomerase 1 assessed as decrease in relaxation of supercoiled pBR322 DNA after 60 mins by ethidium bromide staining based agarose gel electrophoresis method. In short, it runs like this:
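Human recombinant Topo I was incubated with supercoiled pBR322 DNA, with or without compound at a series of µM concentrations. Read-out is the number of relaxed topoisomers formed.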

For assay [7] the target is unchanged. Briefly: Poison activity at recombinant human topoisomerase-1 assessed as stabilization of covalent topo-1-DNA cleavage complex by measuring nicked DNA formation at 0.5 to 50 uM using supercoiled pBR322 DNA as substrate after 60 mins by agarose gel electrophoresis method. In a few lines: as §1
The next assay has as its system A-431. Description: Growth inhibition in human A431 cells after 72 hrs by trypan blue dye-based assay. The settings on record: A-431, 72 h. It is filed as functional. In a few lines: as §2
In another assay the test system is MSTO-211H. Description: Growth inhibition in human MSTO-211H cells after 72 hrs by trypan blue dye-based assay. It counts as functional. In short, it runs like this:
as §2

Assay [8] has as its system HeLa. Description: Induction of apoptosis in human HeLa cells assessed as early apoptotic cells at 80 uM after 18 hrs by Annexin-V-FITC/propidium iodide staining based flow cytometric analysis (reference value: 5.6%). It is filed as functional. In short, it runs like this: (§4)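 HeLa cells were incubated 18 h without compound (control) or at 20 and 80 µM. They were stained with FITC-annexin V and propidium iodide and analysed by dual-parameter flow cytometry. Cells were scored as viable, early apoptotic, late apoptotic or necrotic.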
(In general: A flow cytometer gives signals particle by particle.)

The test system of assay [9] is HeLa. Description: Induction of apoptosis in human HeLa cells assessed as necrotic cells at 20 uM after 18 hrs by Annexin-V-FITC/propidium iodide staining based flow cytometric analysis (reference value: 0.7%). It counts as functional. In short, it runs like this:
as §4

Assay [10] relates to HeLa. Briefly: Induction of apoptosis in human HeLa cells assessed as late apoptotic cells at 20 uM after 18 hrs by Annexin-V-FITC/propidium iodide staining based flow cytometric analysis (reference value: 2.2%). It counts as functional. In a few lines: as §4
For assay [11], the system named is HeLa. Briefly: Induction of apoptosis in human HeLa cells assessed as necrotic cells at 80 uM after 18 hrs by Annexin-V-FITC/propidium iodide staining based flow cytometric analysis (reference value: 0.7%). It counts as functional. In short, it runs like this: as §4
The test system of assay [12] is HeLa. Description: Induction of apoptosis in human HeLa cells assessed as early apoptotic cells at 20 uM after 18 hrs by Annexin-V-FITC/propidium iodide staining based flow cytometric analysis (reference value: 5.6%). It counts as functional. In short, it runs like this:
as §4

For assay [13], the system named is HeLa. Description: Induction of apoptosis in human HeLa cells assessed as viable cells at 80 uM after 18 hrs by Annexin-V-FITC/propidium iodide staining based flow cytometric analysis (reference value: 91.6%). It counts as functional. To be noted: read-out: Activity. In short, it runs like this: as §4
The test system of assay [14] is HeLa. Briefly: Induction of apoptosis in human HeLa cells assessed as viable cells at 20 uM after 18 hrs by Annexin-V-FITC/propidium iodide staining based flow cytometric analysis (reference value: 91.6%). It counts as functional. The settings on record: read-out: Activity. In a few lines: as §4
Assay [15] has as its system HeLa. Briefly: Induction of apoptosis in human HeLa cells assessed as late apoptotic cells at 80 uM after 18 hrs by Annexin-V-FITC/propidium iodide staining based flow cytometric analysis (reference value: 2.2%). It is filed as functional. In a few lines: as §4
For assay [16], the system named is Salmon testes DNA. Briefly: Binding affinity to salmon DNA at compound to DNA ratio of 0.08 by linear flow dichroism analysis. It is filed as nucleic-acid assay. To be noted: Salmonidae.
For assay [17], the target named is DNA topoisomerase 2-alpha (Homo sapiens) (UniProt P11388). Description: Poison activity at recombinant human topoisomerase-2 assessed as stabilization of covalent topo-2-DNA cleavage complex by measuring linear DNA formation at 10 uM using supercoiled pBR322 DNA as substrate after 60 mins by agarose gel electrophoresis method. In short, it runs like this: as §3

DNA topoisomerase 2-alpha (Homo sapiens), sequence (P11388 whole entry): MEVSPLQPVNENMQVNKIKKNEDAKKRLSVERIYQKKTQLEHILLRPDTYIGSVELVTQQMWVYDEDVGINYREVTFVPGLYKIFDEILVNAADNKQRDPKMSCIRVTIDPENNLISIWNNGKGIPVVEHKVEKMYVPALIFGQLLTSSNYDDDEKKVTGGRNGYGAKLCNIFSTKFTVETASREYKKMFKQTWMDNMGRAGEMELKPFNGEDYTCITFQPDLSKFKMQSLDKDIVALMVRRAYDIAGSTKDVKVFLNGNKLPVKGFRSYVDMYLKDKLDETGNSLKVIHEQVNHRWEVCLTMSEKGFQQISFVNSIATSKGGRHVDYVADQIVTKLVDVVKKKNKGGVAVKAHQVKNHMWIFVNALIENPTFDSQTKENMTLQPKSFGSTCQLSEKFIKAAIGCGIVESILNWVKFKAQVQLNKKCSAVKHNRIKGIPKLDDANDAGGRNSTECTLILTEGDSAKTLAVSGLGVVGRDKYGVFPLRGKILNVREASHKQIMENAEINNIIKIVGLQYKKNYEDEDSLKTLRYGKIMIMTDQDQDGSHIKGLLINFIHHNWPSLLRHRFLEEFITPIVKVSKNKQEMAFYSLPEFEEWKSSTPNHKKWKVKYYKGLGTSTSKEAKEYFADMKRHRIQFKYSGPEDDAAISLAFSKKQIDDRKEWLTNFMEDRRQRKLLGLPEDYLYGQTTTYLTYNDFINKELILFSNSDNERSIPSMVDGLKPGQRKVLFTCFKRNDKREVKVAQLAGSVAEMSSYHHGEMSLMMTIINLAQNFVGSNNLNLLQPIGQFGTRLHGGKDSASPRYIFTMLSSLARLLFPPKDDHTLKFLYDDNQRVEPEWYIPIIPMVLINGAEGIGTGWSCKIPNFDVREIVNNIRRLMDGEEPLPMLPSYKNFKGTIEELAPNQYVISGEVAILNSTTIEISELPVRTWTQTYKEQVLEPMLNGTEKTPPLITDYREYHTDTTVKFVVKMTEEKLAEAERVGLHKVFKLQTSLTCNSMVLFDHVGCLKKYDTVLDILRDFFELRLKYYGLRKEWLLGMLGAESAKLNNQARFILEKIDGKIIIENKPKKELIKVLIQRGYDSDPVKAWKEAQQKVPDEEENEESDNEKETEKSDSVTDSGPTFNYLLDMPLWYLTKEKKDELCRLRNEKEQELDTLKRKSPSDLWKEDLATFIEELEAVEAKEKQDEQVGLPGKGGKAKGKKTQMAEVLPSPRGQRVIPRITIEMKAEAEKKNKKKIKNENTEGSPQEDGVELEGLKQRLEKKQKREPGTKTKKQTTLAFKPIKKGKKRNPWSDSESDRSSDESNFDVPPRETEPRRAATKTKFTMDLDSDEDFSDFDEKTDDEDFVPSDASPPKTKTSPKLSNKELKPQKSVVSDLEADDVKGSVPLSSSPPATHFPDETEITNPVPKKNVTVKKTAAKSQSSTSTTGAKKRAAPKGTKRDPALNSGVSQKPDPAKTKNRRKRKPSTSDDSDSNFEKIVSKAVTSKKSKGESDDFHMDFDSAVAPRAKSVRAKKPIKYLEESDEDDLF

With `COc1cc2c3sc4ncccc4c(=O)c3n(CCN(C)C)c2cc1OC`, the Activity entry in assay [1] is “Dose-dependent effect”. The outcome (in the assay with Salmon testes DNA [2]; in assay [7]) was Active. Besides, the inhibition entry in [3] and in [6] was “Dose-dependent effect” in each case. The values for the GI50 with HeLa [4], in the assay on A-431 and in the assay with MSTO-211H were 1700 nM, 710 nM and 350 nM, respectively. For the same compound, the outcome in assay [5] was inactive.
With `COc1cc2c3sc4ccccc4c(=O)c3n(CCN(C)C)c2cc1OC`, the Activity result in [1] is “Dose-dependent effect”; in the assay with HeLa [8], 31.5%; with HeLa [9] it was 2%; with HeLa [10], 2.7%; with HeLa [11], 7.7%; with HeLa [12], 8.6%. For the same compound, in the assay on HeLa [15], the Activity is reported as 17%. The outcome (in the assay with Salmon testes DNA [2]; in assay [7]) was Active. Further, the viability at 80 µM in the assay on HeLa [13] amounted to 43.8%. The inhibition result in assay [3] and in assay [6] was “Dose-dependent effect” each time. Besides, the GI50 in the assay on HeLa [4] turned out to be 820 nM; in the assay with A-431, 330 nM; with MSTO-211H, 310 nM. For the same compound, the outcome in [5] was inactive. Also, the viability at 20 µM in the assay with HeLa [14] was 86.7%.
As for `Cc1c2ccncc2c(C)c2c1[nH]c1ccccc12` [ELLIPTECINE], in the assay with Salmon testes DNA [2], the outcome was Active. Further, the GI50 was 470 nM with HeLa [4], 650 nM with A-431 and 770 nM in the assay on MSTO-211H.
For the compound `COc1ccc2c(c1)c1sc3cc(Cl)ccc3c(=O)c1n2CCN(C)C`, the inhibition entry in assay [3] and in assay [6] was “Dose-dependent effect” in each case. For the same compound, the 50% growth inhibitory concentration (GI50) came out at 2790 nM in the assay with HeLa [4], 2670 nM with A-431 and 2960 nM in the assay with MSTO-211H. Moreover, the outcome in assay [7] was inactive. For the same compound, the result (in the assay on Salmon testes DNA [16]; in assay [17]) was Active.

As a reminder, the GI50 is the concentration giving 50% growth inhibition.
